Legend:
[1] = target: T1, Amine oxidase [flavin-containing] B (Bos taurus, UniProt P56560); experiment: Ratio of catalytic constant and Michaelis-Menten constant for MAO-B.; settings: cattle
T1 sequence (P56560 whole entry): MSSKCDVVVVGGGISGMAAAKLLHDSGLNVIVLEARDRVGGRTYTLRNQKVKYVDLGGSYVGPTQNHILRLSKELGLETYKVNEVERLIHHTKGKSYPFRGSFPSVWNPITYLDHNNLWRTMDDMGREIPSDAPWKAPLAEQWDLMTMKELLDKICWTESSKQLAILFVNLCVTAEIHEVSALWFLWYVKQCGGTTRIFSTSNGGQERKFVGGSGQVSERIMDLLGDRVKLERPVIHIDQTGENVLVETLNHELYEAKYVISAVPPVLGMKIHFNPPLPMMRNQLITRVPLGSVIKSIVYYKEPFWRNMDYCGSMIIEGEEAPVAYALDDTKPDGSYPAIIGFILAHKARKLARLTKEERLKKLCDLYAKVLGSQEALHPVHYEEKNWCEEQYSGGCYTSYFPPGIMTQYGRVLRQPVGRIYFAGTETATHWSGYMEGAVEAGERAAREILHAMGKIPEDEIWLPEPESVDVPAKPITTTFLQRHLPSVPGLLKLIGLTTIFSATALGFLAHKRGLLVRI
Procedure, shortened: (§1)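 MAO-B at 0.08 μM final; activity was calibrated with MPTP at 30 °C and the preparation was stored at –15 °C. Substrate range 100–2000 μM in 100 mM sodium phosphate pH 7.4, with spectrophotometric initial oxidation rates. KM and kcat derived from double-reciprocal plots, and kcat/KM calculated from them.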

[2] = target: T2, Monoamine oxidase A (amine oxidase [flavin-containing] A) (Homo sapiens, UniProt P21397); experiment: Michaelis-Menten constant for Monoamine oxidase A catalyzed oxidation (Km)
T2 sequence (P21397 whole entry): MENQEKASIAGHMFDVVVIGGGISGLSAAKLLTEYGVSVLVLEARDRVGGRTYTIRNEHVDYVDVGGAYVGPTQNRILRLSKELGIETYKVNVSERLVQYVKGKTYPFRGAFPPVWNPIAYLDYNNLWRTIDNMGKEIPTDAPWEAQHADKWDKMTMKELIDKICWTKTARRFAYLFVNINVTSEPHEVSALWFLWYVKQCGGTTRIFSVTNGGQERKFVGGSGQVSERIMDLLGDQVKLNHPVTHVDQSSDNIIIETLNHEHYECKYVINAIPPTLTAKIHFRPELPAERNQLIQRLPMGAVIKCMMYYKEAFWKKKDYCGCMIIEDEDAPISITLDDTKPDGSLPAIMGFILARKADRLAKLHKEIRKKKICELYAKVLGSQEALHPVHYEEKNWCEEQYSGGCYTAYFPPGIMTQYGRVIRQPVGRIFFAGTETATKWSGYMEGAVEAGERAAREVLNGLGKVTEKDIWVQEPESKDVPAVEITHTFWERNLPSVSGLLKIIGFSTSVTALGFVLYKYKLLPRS
Procedure, shortened: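 MAO-A preparation, viscous, diluted with 3 volumes of phosphate buffer just before use; activity standardised with kynuramine at 30 °C. Substrates as oxalate salts at 100–2000 μM final in 100 mM sodium phosphate, pH 7.4, with 0.16 μM MAO-A. Initial oxidation rates were followed spectrophotometrically, and Km came from double-reciprocal plots.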

[3] = target: T3, Monoamine oxidase B (amine oxidase [flavin-containing] B) (Bos taurus, UniProt P56560); experiment: (§2) Michaelis-Menten constant for Monoamine oxidase B catalyzed oxidation (KM).; settings: cattle; procedure, shortened: as §1
T3 sequence (P56560 whole entry): T1 sequence (P56560 whole entry)

[4] = target: T4, Amine oxidase [flavin-containing] A (Homo sapiens, UniProt P21397); experiment: Ratio of catalytic constant and Michaelis-Menten constant for MAO-A.
T4 sequence (P21397 whole entry): T2 sequence (P21397 whole entry)
Procedure, shortened: (§3)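 MAO-A at 0.16 μM final, raised to 0.32 μM for one slowly oxidized substrate. The MAO-A preparation was diluted with 3 volumes of phosphate buffer just before use, and its activity was re-checked bimonthly with kynuramine at 30 °C. Substrates at 100–2000 μM in 100 mM sodium phosphate pH 7.4; initial rates by spectrophotometry. kcat and KM from double-reciprocal plots; kcat/KM as their ratio.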

[5] = target: T1, Amine oxidase [flavin-containing] B; experiment: Kinetic value evaluated as catalyzed oxidation rate (kcat).; settings: cattle
Procedure, shortened: (§4)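 kcat from initial oxidation rates, read by spectrophotometer, with test compounds at 100–2000 μM final in 100 mM sodium phosphate pH 7.4, using 0.16 μM MAO-A or 0.08 μM MAO-B. kcat and KM came from double-reciprocal plots. Repeat determinations were made on selected substrates at different times.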

[6] = target: T4, Amine oxidase [flavin-containing] A; experiment: Kinetic value evaluated as catalyzed oxidation (kcat).; procedure, shortened: as §4
[7] = target: T1, Amine oxidase [flavin-containing] B; experiment: as §2; settings: cattle; procedure, shortened: as §1
[8] = target: T4, Amine oxidase [flavin-containing] A; experiment: Michaelis-Menten constant for Monoamine oxidase A-catalyzed oxidation (KM).; procedure, shortened: as §3

k cat/Km [1] [M⁻¹ s⁻¹]	k cat/Km [4] [M⁻¹ s⁻¹]	k cat [5] [s⁻¹]	k cat [6] [s⁻¹]	Km [7] [µM]	Km [8] [µM]	SMILES	Km [2] [µM]	Km [3] [µM]
6050	28500	1.72	2.88	284	101	CN1CC=C(Oc2ccc(-c3ccccc3)cc2)CC1	–	–
69180	39320	4.02	2.17	58	55	CN1CC=C(Oc2ccccc2)CC1	–	–

SMILES	k cat/Km [1] [M⁻¹ s⁻¹]	k cat/Km [4] [M⁻¹ s⁻¹]	k cat [5] [s⁻¹]	k cat [6] [s⁻¹]	Km [7] [µM]	Km [8] [µM]	Km [2] [µM]	Km [3] [µM]
CN1CC=C(c2ccccc2)CC1	23850	783	4.55	0.517	–	–	654	191

Source: ChEMBL document CHEMBL1128681, “Studies on the monoamine oxidase (MAO)-catalyzed oxidation of phenyl-substituted 1-methyl-4-phenoxy-1,2,3,6-tetrahydropyridine derivatives: factors contributing to MAO-A and MAO-B selectivity” (J Med Chem, 1995)
